We go through 15 molecules from ChEMBL document CHEMBL1148328, “Synthesis and structure-activity relationships of parasiticidal thiosemicarbazone cysteine protease inhibitors against Plasmodium falciparum, Trypanosoma brucei, and Trypanosoma cruzi” (J Med Chem, 2004).

A value given as a limit tells only on which side of the number the result lay.

One assay has as its target Cruzipain (Trypanosoma cruzi, UniProt P25779). The assay is described as follows: Inhibition of cruzain from Trypanosoma cruzi. A digest of the protocol:
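Recombinant cruzain (2 nM) preincubated 5 min at room temperature with 0.5–10 μM inhibitor in 100 mM sodium acetate pH 5.5 with 5 mM DTT, 0.7% DMSO. Reaction started with Z-Phe-Arg-AMC at 20 μM final (Km 1 μM), followed by fluorescence at ex 355/em 460. IC50 read graphically from inhibition vs log[I], seven concentrations with at least two in the linear range.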

In assay [1] the test system is Trypanosoma brucei rhodesiense. The assay is described as follows: Effective dose required to inhibit Trypanosoma brucei rhodesiense in culture. Type of assay: functional. The settings on record: read-out: ED50 (the source's name). A digest of the protocol: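 T. b. rhodesiense grown at 37 °C, 5% CO2 in HMI-9 with 10% FBS and 10% Serum Plus, seeded at 10⁴ cells/mL. Inhibitor serially diluted directly in culture from the top concentration down to 1 nM. Exposure 48 h at 37 °C. Viability read as ATP content by CellTiter-Glo luminescence after 5 min shaking at room temperature, or by hemacytometer count.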

Assay [2] can be described thus: Survival of infected cells against Trypanosoma cruzi in days at a dose of 5 uM; Toxicity = None.
A further assay addresses Rhodesain (Trypanosoma brucei rhodesiense, UniProt Q95PM0). The experiment in a line: Inhibition of rhodesain from Trypanosoma brucei rhodesiense. The procedure, abridged:
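Recombinant rhodesain (3 nM) preincubated 5 min at room temperature with 0.5–10 µM inhibitor in 100 mM sodium acetate pH 5.5, 5 mM DTT, 0.7% DMSO final. Z-Phe-Arg-AMC then added (20 µM final) and fluorescence rise followed at ex 355/em 460. IC50 read graphically from linear portion of inhibition vs log[I], seven concentrations, at least two in linear range.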

Assay [3] is described as follows: Survival of infected cells against Trypanosoma cruzi in days at a dose of 5 uM; Toxicity = Toxic.
Another assay concerns the target T1, Falcipain 2 (Plasmodium falciparum, UniProt Q9N6S8).
T1 sequence (Q9N6S8 whole entry): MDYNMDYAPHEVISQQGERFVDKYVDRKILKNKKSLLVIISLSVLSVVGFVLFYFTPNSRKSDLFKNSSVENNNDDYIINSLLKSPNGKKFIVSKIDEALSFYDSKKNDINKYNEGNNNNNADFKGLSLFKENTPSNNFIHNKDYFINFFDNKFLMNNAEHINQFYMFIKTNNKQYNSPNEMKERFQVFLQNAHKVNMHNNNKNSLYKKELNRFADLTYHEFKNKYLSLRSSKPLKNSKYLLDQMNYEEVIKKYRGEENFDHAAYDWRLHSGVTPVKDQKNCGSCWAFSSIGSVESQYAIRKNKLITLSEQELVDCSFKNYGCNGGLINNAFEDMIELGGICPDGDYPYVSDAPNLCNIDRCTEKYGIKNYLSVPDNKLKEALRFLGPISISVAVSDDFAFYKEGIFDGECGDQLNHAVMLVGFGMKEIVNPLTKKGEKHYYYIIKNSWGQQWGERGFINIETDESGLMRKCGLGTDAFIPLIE
The assay is described as follows: Inhibition of falcipain2 from Plasmodium falciparum. A digest of the protocol:
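Recombinant falcipain-2 preincubated 30 min at room temperature with inhibitor in 100 mM sodium acetate pH 5.5 with 10 mM DTT, DMSO at most 1%. Z-Leu-Arg-AMC then added to 25 μM final, and fluorescence monitored 15 min at room temperature. IC50 taken from plots of percent activity against compound concentration.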

In the next assay the test system is Plasmodium falciparum. The experiment in a line: Effective inhibition of Plasmodium falciparum. It is filed as functional. As to conditions: read-out: ED50 (the source's name). A digest of the protocol:
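W2-strain parasites at 1% parasitemia and 2% hematocrit, run in duplicate. Inhibitor diluted from DMSO stocks in 1:5 steps to final 10 μM, 2000, 400, 80, 16 and 3.2 nM. Cultures kept 2 days at 37 °C, then washed and fixed in 1% formaldehyde/PBS. Parasitemia measured by flow cytometry with YOYO-1 DNA stain.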

Sequence of Rhodesain (Q95PM0 whole entry): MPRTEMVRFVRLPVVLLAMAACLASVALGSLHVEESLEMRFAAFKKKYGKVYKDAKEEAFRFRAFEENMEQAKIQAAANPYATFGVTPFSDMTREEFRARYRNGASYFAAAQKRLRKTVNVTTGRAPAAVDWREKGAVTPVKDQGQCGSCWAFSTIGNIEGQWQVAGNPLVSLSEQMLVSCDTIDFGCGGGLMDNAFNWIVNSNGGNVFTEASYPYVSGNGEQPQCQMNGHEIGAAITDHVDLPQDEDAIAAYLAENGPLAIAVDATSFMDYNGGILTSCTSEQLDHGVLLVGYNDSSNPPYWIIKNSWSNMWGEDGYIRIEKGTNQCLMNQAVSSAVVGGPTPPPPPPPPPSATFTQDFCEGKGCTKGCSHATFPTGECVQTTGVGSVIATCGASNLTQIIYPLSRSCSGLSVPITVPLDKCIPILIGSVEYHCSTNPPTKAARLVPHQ
Sequence of Cruzipain (P25779 whole entry): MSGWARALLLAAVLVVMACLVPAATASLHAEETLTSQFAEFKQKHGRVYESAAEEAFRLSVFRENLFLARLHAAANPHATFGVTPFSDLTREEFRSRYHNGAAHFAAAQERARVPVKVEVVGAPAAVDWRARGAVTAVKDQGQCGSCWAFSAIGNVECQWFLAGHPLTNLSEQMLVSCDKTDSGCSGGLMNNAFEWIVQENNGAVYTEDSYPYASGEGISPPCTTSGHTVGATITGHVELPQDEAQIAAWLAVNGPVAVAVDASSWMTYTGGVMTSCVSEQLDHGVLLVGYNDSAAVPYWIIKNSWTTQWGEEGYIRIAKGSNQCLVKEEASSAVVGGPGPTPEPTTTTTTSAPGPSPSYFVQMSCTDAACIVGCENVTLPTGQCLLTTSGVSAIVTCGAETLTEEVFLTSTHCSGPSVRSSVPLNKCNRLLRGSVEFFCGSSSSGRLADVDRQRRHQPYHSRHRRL

For the molecule `C/C(=N/N=C(/N)S)c1cccc(/C(C)=N/N=C(/N)S)c1`, the results for the half-maximal inhibitory concentration (IC50) against Cruzipain and against Rhodesain were 5 µM and 0.33 µM, respectively. Besides, the EC50 in assay [1] is more than 20 µM. The Survival in assay [2] was found to be 5 days.

Turning to `C/C(=N\N=C(\N)S)c1cccc(Oc2ccccc2)c1`, the IC50 (as a rule, the point on the concentration scale where inhibition reaches its midpoint) was found to be 10 µM against Cruzipain and 0.55 µM against Rhodesain. Moreover, the EC50 in assay [1] was 6 µM. The molecule also showed a Survival in assay [3] of 27 days.

As to `C/C(=N\N=C(\N)S)c1ccc(-c2ccccc2)cc1`, the figures for the IC50 at Cruzipain, at Falcipain 2 and against Rhodesain were 5 µM, 10 µM and 0.09 µM, respectively. Moreover, the results for the EC50 (in the assay on Plasmodium falciparum; in assay [1]) were more than 20 µM and 10 µM, respectively. The Survival in assay [3] amounted to 8 days.

Take `C/C(=N\NC(N)=S)c1ccccn1`: the concentration for half-maximal inhibition (IC50) against Cruzipain, against Falcipain 2 and against Rhodesain was more than 20 µM in each case. The EC50 in the assay on Plasmodium falciparum came out at 0.08 µM; in assay [1], 4 µM. Besides, the Survival in assay [2] came to 43 days.

In the case of `CCN(CC)/C(S)=N/N=C(\C)c1cccc(Br)c1`, the IC50 against Cruzipain came to 5 µM; on Rhodesain, 1.8 µM. The EC50 in assay [1] was found to be 3 µM. In assay [2], the Survival was determined as 5 days.

Consider `C/C(=N\N=C(/S)N1CCN(C)CC1)c1cccc(Br)c1`, for which the values for the IC50 on Cruzipain, against Falcipain 2 and on Rhodesain were 5 µM, more than 20 µM and 4 µM, respectively. For the same molecule, the EC50 in the assay with Plasmodium falciparum was 4 µM; in assay [1], 2 µM. In assay [3], the Survival stood at 14 days.

With `CS/C(S)=N/N=C(\C)c1ccccn1`, the half-maximal inhibitory concentration (IC50) against Falcipain 2 and against Rhodesain was more than 20 µM in each case. Further, the EC50 with Plasmodium falciparum stood at 0.03 µM; in assay [1] it was 0.3 µM.

For the molecule `C/C(=N\N=C(\N)S)c1ccc(Oc2ccccc2)cc1`, the IC50 against Cruzipain was 10 µM; against Rhodesain, 8 µM. For the same molecule, the EC50 in assay [1] came to 3 µM. Besides, in assay [3], the Survival stood at 28 days.

For the molecule `C/C(=N\N=C(/S)N1CCCCC1)c1cccc(Br)c1`, the results for the 50% inhibitory concentration (IC50) on Cruzipain and against Rhodesain were 5 µM and 4 µM, respectively. Also, the EC50 in assay [1] was 3 µM. This molecule also gave a Survival in assay [2] of 5 days.

Consider `C/C(=N\N=C(\N)S)c1cccc(-c2ccccc2)c1`, for which the IC50 at Cruzipain turned out to be 8 µM; against Rhodesain, 1.1 µM. For the same molecule, the EC50 in assay [1] is 12 µM. In assay [2], the Survival was 43 days.

For `CS/C(S)=N/N=C(\C)c1cccc(Br)c1`, the IC50 on Cruzipain and against Rhodesain was more than 20 µM each time. In addition, in assay [1], the EC50 was found to be 10 µM. This molecule yielded a Survival in assay [3] of 7 days.

Turning to `C/C(=N\N=C(\N)S)c1cccc(Br)c1`, the half-maximal inhibitory concentration (IC50) amounted to 0.06 µM on Cruzipain and 0.05 µM at Rhodesain. The EC50 in assay [1] was more than 20 µM. Also, the Survival in assay [2] turned out to be 43 days.

For the molecule `C/C(=N\N=C(\N)S)c1cccc(Nc2ccccc2)c1`, the IC50 at Cruzipain was more than 20 µM; on Rhodesain, 0.8 µM. The EC50 in assay [1] came out at 8 µM. For the same molecule, the Survival in assay [2] is 43 days.

Molecule `C/C(=N/N=C(/N)S)c1cccc(/C(C)=N/N=C(/N)S)n1` had a half-maximal inhibitory concentration (IC50) at Falcipain 2 of more than 20 µM. In the assay on Plasmodium falciparum, the EC50 came out at 0.03 µM.

Take `C/C(=N\N=C(\N)S)c1ccc(Nc2ccccc2)cc1`: the results for the half-inhibitory concentration (IC50) on Cruzipain, on Falcipain 2 and at Rhodesain were more than 20 µM, more than 20 µM and 18 µM, respectively. The EC50 with Plasmodium falciparum is 9.9 µM; in assay [1] it was 4.5 µM. Besides, in assay [2], the Survival was 43 days.
